# Experimental data as given in ChEMBL document CHEMBL1121740, “2-l-Rhamnopyranosyl[1,2,4]triazolo[1,5-a]pyridine. 4' and 3' Oxidation products. Synthesis and structure-activity relationships” (J Med Chem, 1981).
# Tests used:
# [1] = Cytotoxic dose that inhibit multiplication of normal fibroblast cells (C3H cells); format: cell-based; settings: mouse, read-out: CD50 (the source's name)
# Procedure, shortened: (§1)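 Growth assay on C3H mouse fibroblasts. 10⁴ cells are seeded per well, and different doses of product are added 24 h later. Cellular growth and morphology are examined on day +5.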
# [2] = Percent inhibition at 10 ug/mL for focus formation using MLV assay on S+L- cells; format: functional; settings: Mus musculus
# [3] = Cytotoxicity at 5 ug/mL against MSV transformed (S+L-cells) cells; format: cell-based; settings: mouse
# Procedure, shortened: (§2)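 Colony-forming (plating efficiency) assay. 200 C3H or S+L- 3T3 FL cells per well, grown in McCoy's 5a with 10% heat-inactivated FCS. Various product concentrations are added 24 h after seeding. Colonies are stained with May Grunwald Giemsa and counted on day +9. Percent colony formation is taken relative to untreated control cells, set as 100% plating efficiency.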
# [4] = Cytotoxicity at 10 ug/mL against MSV transformed (S+L-cells) cells; format: cell-based; settings: mouse; procedure, shortened: as §2
# [5] = Percent inhibition at 3 ug/mL for focus formation on day +5, using MSV assay on C3H cells with optimal amount of helper virus; format: functional; settings: Mus musculus
# Procedure, shortened: (§3)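 MSV focus assay on C3H cells. 8 × 10⁴ cells are seeded per 60-mm dish and pretreated 24 h later with 20 µg/mL DEAE-dextran. Cells are infected with diluted MSV alone or MSV plus MuLV helper, with adsorption for 30 min at 37 °C. Filtered aqueous compound, diluted in medium, is added right after infection. Foci are counted on days 5 and 10. MSV titer was 7×10⁶.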
# [6] = Cytotoxicity at 20 ug/mL against MSV transformed (S+L-cells) cells; format: cell-based; settings: mouse; procedure, shortened: as §2
# [7] = Percent inhibition at 5 ug/mL for focus formation on day +10, using MSV assay on C3H cells without the addition of helper virus; format: functional; settings: Mus musculus; procedure, shortened: as §3
# [8] = Percent inhibition at 10 ug/mL for focus formation on day +5, using MSV assay on C3H cells with optimal amount of helper virus; format: functional; settings: Mus musculus; procedure, shortened: as §3
# [9] = Cytotoxicity at 20 ug/mL against normal mouse fibroblasts (C3H cells) cells; format: cell-based; procedure, shortened: as §2
# [10] = Percent inhibition at 5 ug/mL for focus formation using MLV assay on S+L- cells; format: functional; settings: Mus musculus
# [11] = Percent inhibition at 3 ug/mL for focus formation on day +5, using MSV assay on C3H cells without the addition of helper virus; format: functional; settings: Mus musculus; procedure, shortened: as §3
# [12] = Percent inhibition at 20 ug/mL for focus formation on day +10, using MSV assay on C3H cells without the addition of helper virus; format: functional; settings: Mus musculus; procedure, shortened: as §3
# [13] = Percent inhibition at 3 ug/mL for focus formation using MLV assay on S+L- cells; format: functional; settings: Mus musculus
# [14] = Cytotoxicity at 5 ug/mL against normal mouse fibroblasts (C3H cells) cells; format: cell-based; procedure, shortened: as §2
# [15] = Percent inhibition at 5 ug/mL for focus formation on day +5, using MSV assay on C3H cells without the addition of helper virus; format: functional; settings: Mus musculus; procedure, shortened: as §3
# [16] = test system: Murine leukemia virus; assay: Inhibitory dose against MSV titer in the absence of Murine leukemia virus on day +10; format: functional, Mus musculus; settings: read-out: ID50 (the source's name); procedure, shortened: as §3
# [17] = Percent inhibition at 20 ug/mL for focus formation on day +5, using MSV assay on C3H cells with optimal amount of helper virus; format: functional; settings: Mus musculus; procedure, shortened: as §3
# [18] = Percent inhibition at 3 ug/mL for focus formation on day +10, using MSV assay on C3H cells without the addition of helper virus; format: functional; settings: Mus musculus; procedure, shortened: as §3
# [19] = Toxic effect on S+L-cell colony formation; format: toxicity; settings: mouse, S+L- cells; read-out: TD50 (the source's name)
# Procedure, shortened: (§4)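 S+L- (MSV-transformed 3T3 FL) cells grown in McCoy's 5a with 10% heat-inactivated fetal calf serum and antibiotics. Plating efficiency assay: 200 cells seeded per 35-mm well; product added at various concentrations 24 h after seeding. Colonies stained with May Grunwald Giemsa and counted on day +9. Colony formation expressed relative to untreated controls taken as 100% plating efficiency.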
# [20] = Percent inhibition at 5 ug/mL for focus formation on day +5, using MSV assay on C3H cells with optimal amount of helper virus; format: functional; settings: Mus musculus; procedure, shortened: as §3
# [21] = Cytotoxic dose that inhibit multiplication of normal fibroblasts; settings: mouse, read-out: CD50 (the source's name); procedure, shortened: as §1
# [22] = Percent inhibition at 20 ug/mL for focus formation on day +5, using MSV assay on C3H cells without the addition of helper virus; format: functional; settings: Mus musculus; procedure, shortened: as §3
# [23] = Percent inhibition at 10 ug/mL for focus formation on day +5, using MSV assay on C3H cells without the addition of helper virus; format: functional; settings: Mus musculus; procedure, shortened: as §3
# [24] = Percent inhibition at 10 ug/mL for focus formation on day +10, using MSV assay on C3H cells without the addition of helper virus; format: functional; settings: Mus musculus; procedure, shortened: as §3
# [25] = Cytotoxicity at 10 ug/mL against normal mouse fibroblasts (C3H cells) cells; format: cell-based; procedure, shortened: as §2
# [26] = Toxic effect on S+L- cell colony formation; format: toxicity; settings: mouse, S+L- cells; read-out: TD50 (the source's name); procedure, shortened: as §4
# [27] = Percent inhibition at 100 ug/mL for focus formation on day +5, using MSV assay on C3H cells without the addition of helper virus; format: functional; settings: Mus musculus; procedure, shortened: as §3
# [28] = Percent inhibition at 30 ug/mL for focus formation on day +5, using MSV assay on C3H cells without the addition of helper virus; format: functional; settings: Mus musculus; procedure, shortened: as §3
# [29] = Percent inhibition at 30 ug/mL for focus formation using MLV assay on S+L- cells; format: functional; settings: Mus musculus
# [30] = Percent inhibition at 30 ug/mL for focus formation on day +10, using MSV assay on C3H cells without the addition of helper virus; format: functional; settings: Mus musculus; procedure, shortened: as §3
# [31] = Cytotoxicity at 100 ug/mL against normal mouse fibroblasts (C3H cells) cells; format: cell-based; procedure, shortened: as §2
# [32] = Percent inhibition at 100 ug/mL for focus formation using MLV assay on S+L- cells; format: functional; settings: Mus musculus
# [33] = Percent inhibition at 100 ug/mL for focus formation on day +5, using MSV assay on C3H cells with optimal amount of helper virus; format: functional; settings: Mus musculus; procedure, shortened: as §3
# [34] = Cytotoxicity at 50 ug/mL against MSV transformed (S+L-cells) cells; format: cell-based; settings: mouse; procedure, shortened: as §2
# [35] = Cytotoxicity at 50 ug/mL against normal mouse fibroblasts (C3H cells) cells; format: cell-based; procedure, shortened: as §2
# [36] = Cytotoxicity at 100 ug/mL against MSV transformed (S+L-cells) cells; format: cell-based; settings: mouse; procedure, shortened: as §2
# [37] = Percent inhibition at 100 ug/mL for focus formation on day +10, using MSV assay on C3H cells without the addition of helper virus; format: functional; settings: Mus musculus; procedure, shortened: as §3
# [38] = Percent inhibition at 50 ug/mL for focus formation using MLV assay on S+L- cells; format: functional; settings: Mus musculus
# [39] = Percent inhibition at 50 ug/mL for focus formation on day +10, using MSV assay on C3H cells without the addition of helper virus; format: functional; settings: Mus musculus; procedure, shortened: as §3
# [40] = Percent inhibition at 30 ug/mL for focus formation on day +5, using MSV assay on C3H cells with optimal amount of helper virus; format: functional; settings: Mus musculus; procedure, shortened: as §3
# [41] = Cytotoxicity at 250 ug/mL against MSV transformed (S+L-cells) cells; format: cell-based; settings: mouse; procedure, shortened: as §2
# [42] = Percent inhibition at 50 ug/mL for focus formation on day +5, using MSV assay on C3H cells without the addition of helper virus; format: functional; settings: Mus musculus; procedure, shortened: as §3
# [43] = Inhibitory action of Murine leukemia virus titer on S+L-cell in presence of the compound; format: functional; settings: Mus musculus; read-out: ID50 (the source's name)
# [44] = Percent inhibition at 50 ug/mL for focus formation on day +5, using MSV assay on C3H cells with optimal amount of helper virus; format: functional; settings: Mus musculus; procedure, shortened: as §3
# [45] = Toxic effect on C3H cell colony formation; format: toxicity, cell-based; settings: mouse, C3H cells; read-out: TD50 (the source's name); procedure, shortened: as §2
# [46] = Cytotoxicity at 250 ug/mL against normal mouse fibroblasts (C3H cells) cells; format: cell-based; procedure, shortened: as §2
# [47] = Percent inhibition at 2.5 ug/mL for focus formation on day +5, using MSV assay on C3H cells with optimal amount of helper virus; format: functional; settings: Mus musculus; procedure, shortened: as §3
# [48] = Percent inhibition at 200 ug/mL for focus formation on day +10, using MSV assay on C3H cells without the addition of helper virus; format: functional; settings: Mus musculus; procedure, shortened: as §3
# [49] = Percent inhibition at 200 ug/mL for focus formation using MLV assay on S+L- cells; format: functional; settings: Mus musculus
# [50] = Percent inhibition at 200 ug/mL for focus formation on day +5, using MSV assay on C3H cells with optimal amount of helper virus; format: functional; settings: Mus musculus; procedure, shortened: as §3
# [51] = Percent inhibition at 200 ug/mL for focus formation on day +5, using MSV assay on C3H cells without the addition of helper virus; format: functional; settings: Mus musculus; procedure, shortened: as §3
structure (smiles),measurement,setting,value
C[C@@H]1O[C@@H](c2nc3c([N+](=O)[O-])cccn3n2)[C@H](O)[C@H](O)[C@@H]1O,CC50,[1],400 µg/mL
C[C@@H]1O[C@@H](c2nc3c([N+](=O)[O-])cccn3n2)[C@H](O)[C@H](O)[C@H]1O,CC50,[1],500 µg/mL
CC1OC(c2nc3c([N+](=O)[O-])cccn3n2)=CC(O)C1O (stereo unspecified),inhibition at 10 µg/mL,[2],82.5%
same,Colony formation,[3],49%
same,Colony formation,[4],18%
same,inhibition at 3 µg/mL,[5],39%
same,Colony formation,[6],0%
same,inhibition at 5 µg/mL,[7],30%
same,inhibition at 10 µg/mL,[8],50%
same,Colony formation,[9],2%
same,inhibition at 5 µg/mL,[10],50%
same,inhibition at 3 µg/mL,[11],15%
same,inhibition at 20 µg/mL,[12],70%
same,inhibition at 3 µg/mL,[13],30%
same,Colony formation,[14],71.5%
same,inhibition at 5 µg/mL,[15],44%
same,IC50,[16],9 µg/mL
same,inhibition at 20 µg/mL,[17],76%
same,inhibition at 3 µg/mL,[18],0%
same,CC50,[19],5 µg/mL
same,inhibition at 5 µg/mL,[20],26%
same,CC50,[21],62.5 µg/mL
same,inhibition at 20 µg/mL,[22],91%
same,inhibition at 10 µg/mL,[23],64%
same,inhibition at 10 µg/mL,[24],58%
same,Colony formation,[25],27%
CC1OC(c2nc3c([N+](=O)[O-])cccn3n2)C(O)C(O)C1=O (stereo unspecified),CC50,[26],73 µg/mL
same,inhibition at 100 µg/mL,[27],67%
same,inhibition at 30 µg/mL,[28],35%
same,inhibition at 30 µg/mL,[29],35%
same,inhibition at 30 µg/mL,[30],0%
same,Colony formation,[31],76%
same,inhibition at 100 µg/mL,[32],80%
same,inhibition at 100 µg/mL,[33],78%
same,Colony formation,[34],81%
same,Colony formation,[35],109%
same,Colony formation,[36],25%
same,inhibition at 100 µg/mL,[37],42%
same,inhibition at 50 µg/mL,[38],55%
same,inhibition at 50 µg/mL,[39],14%
same,IC50,[16],145 µg/mL
same,inhibition at 30 µg/mL,[40],31%
same,Colony formation,[41],0%
same,inhibition at 50 µg/mL,[42],54%
same,IC50,[43],43 µg/mL
same,inhibition at 50 µg/mL,[44],46%
same,CC50,[45],150 µg/mL
same,Colony formation,[46],21%
O=[N+]([O-])c1cccn2nc([C@@H]3O[C@H](CO)[C@@H](O)[C@H]3O)nc12,Colony formation,[3],79.6%
same,Colony formation,[4],46%
same,inhibition at 2.5 µg/mL,[47],47%
same,inhibition at 5 µg/mL,[20],62%
CC1OC(c2nc3c(N)cccn3n2)C(O)C(O)C1O (stereo unspecified),inhibition at 200 µg/mL,[48],0%
same,Colony formation,[31],115%
same,inhibition at 200 µg/mL,[49],50%
same,inhibition at 200 µg/mL,[50],11%
same,Colony formation,[36],83%
same,inhibition at 200 µg/mL,[51],0%
same,Colony formation,[41],94%
same,IC50,[43],200 µg/mL
same,Colony formation,[46],108%
